Source: ChEMBL document CHEMBL3526153, “Metabolism of gambogic acid in rats: a rare intestinal metabolic pathway responsible for its final disposition” (Drug Metab Dispos, 2011)

What was measured:
[1] = Retention time of the compound in Sprague-Dawley rat bile treated with gambogic acid at 4 mg/kg, iv measured over 24 hrs by LC-DAD-MS/MS analysis; assay type: ADME, organism-based; design: dose 4 mg/kg, route intravenous; settings: in vivo
Outline: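 SD rats, n=4, bile-duct cannulated under chloral hydrate and allowed 1 h recovery. GA 4 mg/kg i.v.; bile collected on ice, pooled 0–24 h. C18 LC-DAD-MS/MS at 0.25 mL/min with acetonitrile gradient (38% to 80%) in 10 mM ammonium acetate, 40 °C, negative ESI.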

[2] = Drug level in PBS buffer treated with gambogic acid at 50 uM preincubated for 10 mins followed by NADPH addition measured after 2 hrs in presence of GSH and absence of liver microsomes; assay type: physicochemical
Outline: (§1)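 GA 50 μM in 1.0 mL 0.1 M PBS pH 7.4 with GSH 5.0 mM and NADPH 6.0 mM (final). Line 7 uses rat liver microsomes 1.0 mg/mL; line 2 omits microsomes. Preincubated 10 min at 37 °C, started with NADPH, run 2 h at 37 °C, duplicate. Quenched with ice-cold acetonitrile and dried. LC-MS/MS in negative ESI, isocratic 65% acetonitrile / 10 mM ammonium acetate.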

Liver microsome = experiment: Drug level in rat liver microsomes treated with gambogic acid at 50 uM preincubated for 10 mins followed by NADPH addition measured after 2 hrs in presence of GSH; assay type: ADME; outline: as §1

Retention_time [1]: 5.7 min | Drug metabolism [2]: metabolite_detected | Drug metabolism (Liver microsome): metabolite_detected
SMILES: CC(C)=CCC[C@]1(C)C=Cc2c(O)c3c(c(CC=C(C)C)c2O1)O[C@]12C(C3=O)C(SC[C@H](NC(=O)CC[C@H](N)C(=O)O)C(=O)NCC(=O)O)[C@@H]3C[C@H]1C(C)(C)O[C@@]2(C/C=C(/C)C(=O)O)C3=O (stereo partly drawn)
